The test system of data set [1] is Mus musculus. Briefly: Anti-colitis activity against DSS-induced ulcerative colitis mouse model assessed as increase in body weight at 0.2 to 0.6 mg/kg, ip treated every 72 hrs for 9 days. It is filed as functional, organism-based. The settings on record: dose 0.2-0.6 mg/kg, time 9.0 day. In short, it runs like this: (§1)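 Mice given 2.5% DSS water days 1–7, then water to day 9. Dosing: i.p. 0.2 or 0.6 mg kg−1 in 50% PEG300 on days 2, 5, 8. Body weight and fecal occult blood scored daily. Colon length measured after sacrifice on day 9. Mean ± s.e.m.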

In data set [2] the test system is J774.A1. Briefly: Inhibition of intracellular ROS generation in mouse J774.A1 cells at 0.125 to 0.5 uM pretreated for 1 hr followed by nigericin treatment for 1 hr by DCFH-DA staining based fluorescence microscopy. It is filed as functional, cell-based. Conditions: dose 0.125-0.5 µM, time 2.0 hrs. The gist of the method: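 J774A.1 cells processed through NLRP3 activation protocol (LPS 1 μg mL−1 5 h, compound, nigericin 10 μM 1 h). Loaded with DCFH-DA 20 μM at 37 °C for 30 min and washed twice with D-PBS. Fluorescence read at Ex/Em 492/520.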

Data set [3] addresses NACHT, LRR and PYD domains-containing protein 3 (Mus musculus) (UniProt Q8R4B8). Briefly: Inhibition of NLRP3 inflammasome activation in mouse BMDM cells assessed as reduction in LPS-stimulated ASC specks formation at 50 to 200 nM pretreated for 1 hr followed by nigericin treatment for 30 mins by immunofluorescence analysis. It is filed as cell-based. The settings on record: dose 50-200 nM, time 1.5 hrs. In short, it runs like this:
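BMDMs primed with LPS 1.5 μg mL−1 for 3 h at 37 °C, compound for 1 h, nigericin 10 μM for 30 min. Fixed in 4% paraformaldehyde and permeabilized with 1% Triton X-100. Blocked in 1% BSA, primary antibody overnight at 4 °C, rhodamine secondary plus DAPI. ASC specks counted by fluorescence microscopy.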

The subject of data set [4] is J774.A1. Briefly: Inhibition of STAT5 expression in LPS-treated mouse J774.A1 cells assessed as reduction in STAT5 phosphorylation at 50 to 200 nM treated for 1 hr by Western blot analysis. Format: cell-based. The settings on record: dose 50-200 nM. The gist of the method:
(§2)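 J774A.1 cells pretreated with LPS and compound, lysed in RIPA. pSTAT1, STAT1, pSTAT3, STAT3, pSTAT5 and STAT5 detected by SDS-PAGE western blot with ECL.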
A general note: A western blot detects proteins with antibodies after separation by electrophoresis.

Data set [5] concerns Intestine. Briefly: Anti-colitis activity against DSS-induced ulcerative colitis mouse model assessed as decrease in STAT-3 level in intestinal tissue at 0.2 to 0.6 mg/kg, ip treated every 72 hrs for 9 days by Western blot analysis. Format: functional, organism-based. The settings on record: dose 0.2-0.6 mg/kg, time 9.0 day. The gist of the method: (§3)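 DSS model (2.5% in drinking water days 1–7, water days 8–9). Dosing was i.p. at 0.2 and 0.6 mg kg−1 in 50% PEG300 on days 2, 5, 8. Intestinal tissue taken at sacrifice on day 9. Lysed in RIPA with protease inhibitor and BCA-quantified, then run on SDS-PAGE/PVDF and probed for STAT1, STAT3, STAT5 and caspase-1. ECL detection.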

In data set [6] the test system is Intestine. Briefly: Anti-colitis activity against DSS-induced ulcerative colitis mouse model assessed as decrease in caspase-1 level in intestinal tissue at 0.2 to 0.6 mg/kg, ip treated every 72 hrs for 9 days by Western blot analysis. Conditions: dose 0.2-0.6 mg/kg, time 9.0 day. It is filed as functional, organism-based. In short, it runs like this: as §3
The subject of data set [7] is Mus musculus. Briefly: Anti-colitis activity against DSS-induced ulcerative colitis mouse model assessed as decrease in hemafecia at 0.2 to 0.6 mg/kg, ip treated every 72 hrs for 9 days. Format: functional, organism-based. The settings on record: dose 0.2-0.6 mg/kg, time 9.0 day. The gist of the method:
as §1

For data set [8], the system named is Colon. Briefly: Anti-colitis activity against DSS-induced ulcerative colitis mouse model assessed as decrease in infiltration of inflammatory cells in colon tissue at 0.2 to 0.6 mg/kg, ip treated every 72 hrs for 9 days by H and E staining based analysis. It is filed as functional, organism-based. The settings on record: dose 0.2-0.6 mg/kg, time 9.0 day. In short, it runs like this:
(§4)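 Colons were taken on day 9 from 2.5% DSS-fed mice (DSS days 1–7). Dosing was i.p. 0.2 or 0.6 mg kg−1 in 50% PEG300 on days 2, 5, 8. H&E-stained sections imaged at ×20 and scored for inflammatory infiltration, goblet cell depletion and crypt loss.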

The subject of data set [9] is Colon. Briefly: Anti-colitis activity against DSS-induced ulcerative colitis mouse model assessed as increase in crypt architecture in colon tissue at 0.2 to 0.6 mg/kg, ip treated every 72 hrs for 9 days by H and E staining based analysis. Conditions: dose 0.2-0.6 mg/kg, time 9.0 day. Format: functional, organism-based. The gist of the method: as §4
In data set [10] the target is Signal transducer and activator of transcription 3 (Mus musculus) (UniProt P42227). Briefly: Inhibition of STAT3 expression in LPS-treated mouse J774.A1 cells at 50 to 200 nM treated for 1 hr by Western blot analysis. It is filed as cell-based. The settings on record: dose 50-200 nM. In short, it runs like this: as §2
In data set [11] the test system is Mus musculus. Briefly: Anti-colitis activity against DSS-induced ulcerative colitis mouse model assessed as increase in colon length at 0.2 to 0.6 mg/kg, ip treated every 72 hrs for 9 days. It is filed as functional, organism-based. Conditions: dose 0.2-0.6 mg/kg, time 9.0 day. The gist of the method: as §1
The target of data set [12] is NACHT, LRR and PYD domains-containing protein 3 (Mus musculus) (UniProt Q8R4B8). Briefly: Inhibition of NLRP3 inflammasome activation in mouse J774.A1 cells assessed as reduction in cleaved GSDMD production at 50 to 200 nM pretreated for 1 hr followed by nigericin treatment for 1 hr by Western blot analysis. Format: cell-based. The settings on record: dose 50-200 nM, time 2.0 hrs. In short, it runs like this:
(§5)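 J774A.1 cells, LPS 1 μg mL−1 for 5 h, compound exposure, nigericin 10 μM 1 h. RIPA lysis with protease inhibitor and BCA quantitation, then SDS-PAGE/PVDF. Blocked 5% milk, primary antibodies overnight at 4 °C, HRP secondaries, ECL detection.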

In data set [13] the target is NACHT, LRR and PYD domains-containing protein 3 (Mus musculus, UniProt Q8R4B8). Briefly: Inhibition of NLRP3 inflammasome activation in mouse J774.A1 cells assessed as reduction in LPS-stimulated IL-1beta level pretreated for 1 hr followed by nigericin treatment for 1 hr by ELISA. It is filed as cell-based. The gist of the method: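 J774A.1 cells (DMEM, 10% FBS) primed with LPS 1 μg mL−1 for 5 h, compound 1 h, then nigericin 10 μM for 1 h. Supernatant IL-1β by ELISA; IC50 from three separate determinations.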

In data set [14] the test system is Intestine. Briefly: Anti-colitis activity against DSS-induced ulcerative colitis mouse model assessed as decrease in STAT-1 level in intestinal tissue at 0.2 to 0.6 mg/kg, ip treated every 72 hrs for 9 days by Western blot analysis. It is filed as functional, organism-based. The settings on record: dose 0.2-0.6 mg/kg, time 9.0 day. The gist of the method: as §3

Data set [15] can be described thus: Toxicity in mouse assessed as inactive state of animal at 2 mg/kg/day, ip treated for 7 days. Format: organism-based. Conditions: in vivo, 168 h, time 7 day. In short, it runs like this: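 Preliminary tolerability study: mice (n = 2) injected intraperitoneally at 2 mg kg−1 per day for 7 days. General state and activity observed.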
The target of data set [16] is Nlrp3/Pycard (Mus musculus) (UniProt Q8R4B8+Q9EPB4). Briefly: Inhibition of NLRP3-ASC interaction in LPS-treated mouse J774.A1 cells at 50 to 200 nM pretreated for 1 hr followed by nigericin treatment for 1 hr by Co-IP assay. Format: cell-based. Conditions: dose 50-200 nM, time 2.0 hrs. The gist of the method: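 Primed/treated J774A.1 cells (LPS 1 μg mL−1 5 h, compound, nigericin 10 μM 1 h) lysed on ice 30 min. Precleared with Protein A/G agarose overnight at 4 °C, then primary antibody (IgG control) overnight at 4 °C. Protein A/G added 6 h, beads washed five times with D-PBS, boiled in SDS buffer and western blotted.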

The target in data set [17] is NACHT, LRR and PYD domains-containing protein 3 (Mus musculus) (UniProt Q8R4B8). Briefly: Inhibition of NLRP3 inflammasome activation in mouse J774.A1 cells assessed as reduction in caspase-1 p20 subunits release at 50 to 200 nM pretreated for 1 hr followed by nigericin treatment for 1 hr by Western blot analysis. Format: cell-based. The settings on record: dose 50-200 nM, time 2.0 hrs. In short, it runs like this: as §5

Activity calls are given as the source filed them. The rule behind the calls is not given here.

Sequence of NACHT, LRR and PYD domains-containing protein 3 (Mus musculus) (Q8R4B8 whole entry, the tested form may be a part): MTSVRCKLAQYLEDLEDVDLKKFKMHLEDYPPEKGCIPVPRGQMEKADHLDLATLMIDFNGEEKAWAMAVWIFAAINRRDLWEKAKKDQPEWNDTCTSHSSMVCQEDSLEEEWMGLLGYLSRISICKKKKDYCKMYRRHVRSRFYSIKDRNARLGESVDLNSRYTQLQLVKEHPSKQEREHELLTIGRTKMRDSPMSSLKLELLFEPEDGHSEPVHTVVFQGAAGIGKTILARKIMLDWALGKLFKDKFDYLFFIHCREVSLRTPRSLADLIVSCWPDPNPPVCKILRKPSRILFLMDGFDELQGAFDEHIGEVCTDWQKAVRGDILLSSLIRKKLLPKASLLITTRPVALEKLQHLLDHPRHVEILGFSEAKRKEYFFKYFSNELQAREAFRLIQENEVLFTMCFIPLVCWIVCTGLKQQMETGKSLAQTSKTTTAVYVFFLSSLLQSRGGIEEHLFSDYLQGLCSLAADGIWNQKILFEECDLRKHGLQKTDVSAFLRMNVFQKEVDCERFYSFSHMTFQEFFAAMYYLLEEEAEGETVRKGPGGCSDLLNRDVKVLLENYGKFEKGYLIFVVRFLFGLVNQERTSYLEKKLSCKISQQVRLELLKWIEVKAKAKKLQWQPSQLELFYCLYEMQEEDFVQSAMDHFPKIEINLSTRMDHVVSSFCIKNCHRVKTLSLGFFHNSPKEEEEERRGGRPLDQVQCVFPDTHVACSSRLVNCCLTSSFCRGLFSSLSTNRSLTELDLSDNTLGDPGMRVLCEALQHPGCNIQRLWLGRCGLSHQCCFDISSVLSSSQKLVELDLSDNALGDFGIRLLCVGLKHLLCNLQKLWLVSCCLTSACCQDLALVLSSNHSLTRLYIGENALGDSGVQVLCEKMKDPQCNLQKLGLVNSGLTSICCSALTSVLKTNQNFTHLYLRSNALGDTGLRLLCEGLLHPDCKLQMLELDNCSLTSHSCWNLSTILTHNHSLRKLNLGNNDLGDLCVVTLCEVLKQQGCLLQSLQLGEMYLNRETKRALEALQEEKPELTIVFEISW
Sequence of Nlrp3/Pycard (Mus musculus) (Q8R4B8 whole entry, looked up): as the sequence (Q8R4B8 whole entry, the tested form may be a part) above
Sequence of Nlrp3/Pycard (Mus musculus) (Q9EPB4 whole entry, looked up): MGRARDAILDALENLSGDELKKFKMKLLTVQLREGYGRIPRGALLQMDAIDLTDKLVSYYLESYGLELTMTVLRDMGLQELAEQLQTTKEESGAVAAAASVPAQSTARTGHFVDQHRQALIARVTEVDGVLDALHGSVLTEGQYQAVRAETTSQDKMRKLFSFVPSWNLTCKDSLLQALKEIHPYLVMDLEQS
Sequence of NACHT, LRR and PYD domains-containing protein 3 (Q8R4B8 whole entry, the tested form may be a part): as the sequence (Q8R4B8 whole entry, the tested form may be a part) above
Sequence of Signal transducer and activator of transcription 3 (Mus musculus) (P42227 whole entry): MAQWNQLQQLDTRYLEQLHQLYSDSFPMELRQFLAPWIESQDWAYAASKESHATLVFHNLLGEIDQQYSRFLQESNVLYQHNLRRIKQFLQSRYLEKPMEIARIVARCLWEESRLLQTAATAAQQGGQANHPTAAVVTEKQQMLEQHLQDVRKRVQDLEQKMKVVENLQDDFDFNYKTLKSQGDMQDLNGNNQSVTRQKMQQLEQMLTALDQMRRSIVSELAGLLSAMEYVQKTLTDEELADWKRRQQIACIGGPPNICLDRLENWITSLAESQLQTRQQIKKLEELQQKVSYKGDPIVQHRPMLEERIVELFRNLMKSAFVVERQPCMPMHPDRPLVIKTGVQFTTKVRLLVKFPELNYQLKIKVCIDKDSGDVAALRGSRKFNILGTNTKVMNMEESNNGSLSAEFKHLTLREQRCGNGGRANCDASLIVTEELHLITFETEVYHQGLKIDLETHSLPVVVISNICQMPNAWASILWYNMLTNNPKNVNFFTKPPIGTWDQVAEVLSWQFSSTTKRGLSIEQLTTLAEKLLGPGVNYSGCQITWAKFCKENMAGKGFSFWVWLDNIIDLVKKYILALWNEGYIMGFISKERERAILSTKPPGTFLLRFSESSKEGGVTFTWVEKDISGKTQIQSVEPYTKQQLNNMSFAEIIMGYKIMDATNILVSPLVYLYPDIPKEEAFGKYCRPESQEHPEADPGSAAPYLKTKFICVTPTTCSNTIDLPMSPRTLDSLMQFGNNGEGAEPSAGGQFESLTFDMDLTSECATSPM

Broadly, the IC50 is the concentration at which inhibition is half-maximal. In the case of `Cc1cc(/C=C/C(=O)c2ccc(C(=O)N[C@@H](Cc3ccccc3)C(=O)N[C@@H](CC(C)C)B(O)O)cc2)cc(C)c1O`, the outcome in the data set on Mus musculus [1], in the data set with Intestine [6], in the data set with Mus musculus [7], in the data set with Colon [8], in the data set with Colon [9] and with Mus musculus [11] was Active. Besides, the result with Intestine [14] was Active. The inhibition entry (in the data set with J774.A1 [2]; in data set [10]) was “inactive” throughout. For the same compound, the inhibition entry (in [3]; in the data set with J774.A1 [4]; in data set [12]; in data set [16]; in [17]) was “Active” each time. Also, the result in the data set with Intestine [5] was inactive. In addition, the IC50 in data set [13] was found to be 0.13 µM. The Activity result in data set [15] is recorded as “Toxic”.

The values above are taken from ChEMBL document CHEMBL5357044, “Discovery of a dual-acting inhibitor of interleukin-1β and STATs for the treatment of inflammatory bowel disease” (RSC Med Chem, 2024).
